# Measurements from ChEMBL document CHEMBL3588757, “Structure-based design, synthesis and biological testing of piperazine-linked bis-epipodophyllotoxin etoposide analogs” (Bioorg Med Chem, 2015).
# Activity calls are given as the source filed them. The calls are words filed in the database; no cut-off is given here.
# How the values were obtained:
# [1] = tested on: U-251; assay: Cytotoxicity against human U251 cells assessed as cell growth at 0.05 uM by SRB assay; assay type: functional; details: read-out: Activity
# [2] = tested on: SN12C; assay: Cytotoxicity against human SN12C cells assessed as cell growth at 5 uM by SRB assay; assay type: functional; details: read-out: Activity
# [3] = tested on: SF-295; assay: Cytotoxicity against human SF295 cells assessed as cell growth at 0.005 uM by SRB assay; assay type: functional; details: read-out: Activity
# [4] = tested on: OVCAR-4; assay: Cytotoxicity against human OVCAR4 cells assessed as cell growth at 5 uM by SRB assay; assay type: functional; details: read-out: Activity
# [5] = tested on: SR; assay: Cytotoxicity against human SR cells assessed as cell growth at 0.5 uM by SRB assay; assay type: functional; details: read-out: Activity
# [6] = tested on: OVCAR-5; assay: Cytotoxicity against human OVCAR5 cells assessed as cell growth at 0.5 uM by SRB assay; assay type: functional; details: read-out: Activity
# [7] = tested on: 786-0; assay: Cytotoxicity against human 786-0 cells assessed as cell growth at 0.05 uM by SRB assay; assay type: functional; details: read-out: Activity
# [8] = tested on: PC-3; assay: Cytotoxicity against human PC3 cells assessed as cell growth at 5 uM by SRB assay; assay type: functional; details: read-out: Activity
# [9] = tested on: HCT-116; assay: Cytotoxicity against human HCT116 cells by SRB assay; assay type: functional
# Outline: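 Measured in the NCI-60 human tumour cell line panel using five-dose testing. Growth was recorded at each dose for each cell line, and a GI50 was derived for each line.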
# [10] = tested on: NCI-H522; assay: Cytotoxicity against human NCI-H522 cells assessed as cell growth at 50 uM by SRB assay; assay type: functional; details: read-out: Activity
# [11] = tested on: SF-539; assay: Cytotoxicity against human SF539 cells assessed as cell growth at 50 uM by SRB assay; assay type: functional; details: read-out: Activity
# [12] = tested on: CHO; assay: Induction of apoptosis in CHO cells assessed as increase in sub-G0/G1 cell population at 1 uM after 49 hrs by propidium iodide staining based flow cytometry; assay type: functional; details: Cricetulus griseus
# Outline: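 CHO cells grown to confluence in α-MEM/10% FCS, serum-starved 48 h (0% FCS), then seeded at 2 × 10^5 cells/mL and repleted with 10% FCS. Continuously treated from repletion with 1 µM compound (10 µM etoposide, DMSO control) for various times. Propidium iodide DNA staining, flow cytometric phase distribution including sub-G0/G1.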
# [13] = tested on: SK-OV-3; assay: Cytotoxicity against human SKOV3 cells assessed as cell growth at 50 uM by SRB assay; assay type: functional; details: read-out: Activity
# [14] = tested on: K562; assay: Induction of apoptosis in human K562 cells assessed as increase in proportion of apoptotic and apoptotic/necrotic cells at 1 uM after 24 to 48 hrs by annexin V-FITC/propidium iodide staining based two-color fluorescence flow cytometry; assay type: functional, cell-based
# Outline: (§1)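 K562 cells (1 × 10^6/mL), untreated or given 1 µM compound (10 µM etoposide control) at 37 °C for 24 h or 48 h. Annexin V-FITC plus propidium iodide two-colour flow cytometry. Cells are scored as viable, apoptotic-only (annexin+/PI−), apoptotic/necrotic (annexin+/PI+) or necrotic.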
# [15] = tested on: CHO; assay: Induction of cell cycle arrest in CHO cells assessed as accumulation at G2/M phase at 1 uM by propidium iodide staining based flow cytometry; assay type: functional; details: Cricetulus griseus
# [16] = molecular target: DNA topoisomerase 2-alpha (Homo sapiens) (UniProt P11388); assay: Inhibition of full-length human recombinant topoisomerase 2-alpha-mediated decatenation activity of kDNA at >10 uM by ethidium bromide based gel-assay
# [17] = tested on: K562; assay: Induction of apoptosis in human K562 cells assessed as increase in caspase 3/7 activity at 1 uM by luminescence analysis; assay type: functional, cell-based; details: TDE = time-dependent effect
# Outline: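 K562 cells at 2 × 10^5 cells/mL treated with vehicle or 1 µM compound for 24 or 48 h. Lysates assayed with a luminogenic DEVD-aminoluciferin caspase-3/7 substrate and read by luminescence. Four wells (eight for control); unpaired t-test vs control; repeated on two days.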
# [18] = tested on: K562; assay: Induction of apoptosis in human K562 cells assessed as decrease in proportion of viable cells at 1 uM after 24 to 48 hrs by annexin V-FITC/propidium iodide staining based two-color fluorescence flow cytometry; assay type: functional, cell-based; outline: as §1
# [19] = tested on: SN12C; assay: Cytotoxicity against human SN12C cells assessed as cell growth at 50 uM by SRB assay; assay type: functional; details: read-out: Activity
# [20] = molecular target: DNA topoisomerase 2-alpha (Homo sapiens) (UniProt P11388); assay: Inhibition of full-length human recombinant topoisomerase 2-alpha assessed as conversion of […] DNA at 100 uM by ethidium bromide based gel-assay
# [21] = read-out: LC50 (the source's name)
# [22] = read-out: pLC50 (the source's name) (converted)
# Chain of DNA topoisomerase 2-alpha (Homo sapiens) (P11388 whole entry): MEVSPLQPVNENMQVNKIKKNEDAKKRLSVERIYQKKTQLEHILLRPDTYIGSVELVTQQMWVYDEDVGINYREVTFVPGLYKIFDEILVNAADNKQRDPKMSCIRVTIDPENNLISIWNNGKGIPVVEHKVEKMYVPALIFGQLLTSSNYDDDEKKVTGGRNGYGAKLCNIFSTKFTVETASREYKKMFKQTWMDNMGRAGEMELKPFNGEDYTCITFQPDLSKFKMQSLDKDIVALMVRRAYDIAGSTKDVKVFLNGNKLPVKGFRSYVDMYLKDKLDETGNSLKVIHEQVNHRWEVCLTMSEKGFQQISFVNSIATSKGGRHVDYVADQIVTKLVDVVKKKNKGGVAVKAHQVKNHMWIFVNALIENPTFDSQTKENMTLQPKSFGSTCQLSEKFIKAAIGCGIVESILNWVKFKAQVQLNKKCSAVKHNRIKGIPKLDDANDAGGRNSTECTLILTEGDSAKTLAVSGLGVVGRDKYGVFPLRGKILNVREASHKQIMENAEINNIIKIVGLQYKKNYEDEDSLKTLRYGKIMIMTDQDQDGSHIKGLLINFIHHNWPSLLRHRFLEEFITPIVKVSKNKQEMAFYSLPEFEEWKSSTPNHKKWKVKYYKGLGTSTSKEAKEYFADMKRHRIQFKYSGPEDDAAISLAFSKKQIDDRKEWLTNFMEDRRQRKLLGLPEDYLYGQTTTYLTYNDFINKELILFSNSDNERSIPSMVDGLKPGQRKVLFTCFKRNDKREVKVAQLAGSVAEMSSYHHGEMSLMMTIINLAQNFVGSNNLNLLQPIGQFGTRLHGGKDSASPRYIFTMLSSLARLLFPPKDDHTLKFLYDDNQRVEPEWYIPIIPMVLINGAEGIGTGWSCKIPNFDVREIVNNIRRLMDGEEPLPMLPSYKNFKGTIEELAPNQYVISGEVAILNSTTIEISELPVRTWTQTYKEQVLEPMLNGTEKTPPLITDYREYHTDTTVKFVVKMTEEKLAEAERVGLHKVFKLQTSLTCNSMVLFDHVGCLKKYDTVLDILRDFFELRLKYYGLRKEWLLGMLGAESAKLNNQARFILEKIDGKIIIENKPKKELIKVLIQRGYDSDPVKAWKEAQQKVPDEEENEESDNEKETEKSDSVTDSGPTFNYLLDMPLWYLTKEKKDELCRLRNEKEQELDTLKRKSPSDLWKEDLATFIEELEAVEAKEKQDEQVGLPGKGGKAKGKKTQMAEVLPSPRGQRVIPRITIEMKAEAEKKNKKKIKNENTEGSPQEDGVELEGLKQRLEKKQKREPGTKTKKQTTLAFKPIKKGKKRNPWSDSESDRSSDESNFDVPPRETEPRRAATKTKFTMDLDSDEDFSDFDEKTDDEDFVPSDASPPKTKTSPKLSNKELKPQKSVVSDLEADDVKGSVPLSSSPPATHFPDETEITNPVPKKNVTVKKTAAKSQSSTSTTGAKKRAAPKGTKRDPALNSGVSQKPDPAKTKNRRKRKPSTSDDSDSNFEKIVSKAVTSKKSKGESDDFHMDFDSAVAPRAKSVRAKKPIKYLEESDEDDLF
SMILES,growth at 0.05 µM [1] [%],growth at 5 µM [2] [%],growth at 0.005 µM [3] [%],growth at 5 µM [4] [%],growth at 0.5 µM [5] [%],growth at 0.5 µM [6] [%],growth at 0.05 µM [7] [%],growth at 5 µM [8] [%],GI50 ([9]; read-out: GI50) [µM],"CC50 [9, 21] [µM]",TGI ([9]; read-out: TGI) [µM],GI50 ([9]; read-out: pGI50 (converted)) [µM],"CC50 [9, 22] [µM]",TGI ([9]; read-out: pTGI (converted)) [µM],growth at 50 µM [10] [%],other results
COc1cc([C@@H]2c3cc4c(cc3[C@@H](NC(=O)CN3CCN(CCCCCCN5CCN(CC(=O)N[C@@H]6c7cc8c(cc7[C@@H](c7cc(OC)c(O)c(OC)c7)[C@H]7C(=O)OC[C@@H]76)OCO8)CC5)CC3)[C@H]3COC(=O)[C@H]23)OCO4)cc(OC)c1O,101,11,90,64,22,86,96,54,1.63,> 50,> 50,1.62,> 50.1,> 50.1,-16,growth at 50 µM [11]: -38%
COc1cc([C@@H]2c3cc4c(cc3[C@@H](NC(=O)CN3CCN(CCCCCCCCCCN5CCN(CC(=O)N[C@@H]6c7cc8c(cc7[C@@H](c7cc(OC)c(O)c(OC)c7)[C@H]7C(=O)OC[C@@H]76)OCO8)CC5)CC3)[C@H]3COC(=O)[C@H]23)OCO4)cc(OC)c1O,69,3,92,-28,33,63,89,17,1,46.5,3.46,1,46.8,3.47,-55,Activity [12]: Active; growth at 50 µM [13]: -100%; Activity [14]: Active; Activity [15]: Active; Inhibition of decatenation activity (qualitative) [16]: Active; Activity [17]: tde; Activity [18]: Active; growth at 50 µM [19]: -44%; Inhibition (qualitative activity call) [20]: Active
